Results reported in ChEMBL document CHEMBL1255501, “Heteroresistance of Cryptococcus gattii to fluconazole” (2010).

Legend:
[1] = tested on: Cryptococcus bacillisporus; assay: Antimicrobial activity against Cryptococcus gattii serotype C isolate NIH191 assessed as heteroresistant isolates at 32 ug/ml; format: functional
How it was run: (§1)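 Population analysis: saline cell suspensions (1 × 103 to 4 × 10^3 CFU/ml) plated on plain YPD agar or YPD agar with various fluconazole concentrations; growth recorded after 72 h at 30°C; percentage of resistant subpopulation at each drug level calculated relative to drug-free plate growth.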

[2] = tested on: Cryptococcus gattii species complex; assay: Antimicrobial activity against Cryptococcus gattii serotype B isolate NIH184 assessed as concentration required for heteroresistance; format: functional, Cryptococcus bacillisporus
How it was run: (§2)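 Fluconazole spot test: 10-fold serial dilutions of each single-colony-purified strain spotted on YPD agar alone and YPD agar with fluconazole at 4 to 128 μg/ml. The level of heteroresistance to fluconazole (LHF) is the lowest drug concentration at which minor resistant subpopulations emerge within the spot.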

[3] = tested on: Cryptococcus gattii species complex; assay: Antimicrobial activity against Cryptococcus gattii serotype B isolate B5763 assessed as heteroresistant isolates at 8 ug/ml; format: functional, Cryptococcus bacillisporus
How it was run: (§3)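 Population analysis: cells suspended in sterile saline at 1 × 10³ to 4 × 10³ CFU/ml and plated on plain YPD agar or YPD agar with various fluconazole concentrations. Plates incubated at 30°C for 72 h. The resistant subpopulation at each concentration is recorded as a percentage of the population.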

[4] = tested on: Cryptococcus gattii species complex; assay: Antimicrobial activity against Cryptococcus gattii serotype B isolate VPB571-058 assessed as concentration required for heteroresistance; format: functional, Cryptococcus bacillisporus
[5] = tested on: Cryptococcus gattii species complex; assay: Antimicrobial activity against Cryptococcus gattii serotype C isolate H0058-1-818 assessed as heteroresistant isolates at 32 ug/ml; format: functional, Cryptococcus bacillisporus; how it was run: as §1
[6] = tested on: Cryptococcus gattii species complex; assay: Antimicrobial activity against Cryptococcus gattii serotype B isolate NIH190 assessed as heteroresistant isolates at 4 ug/ml; format: functional, Cryptococcus bacillisporus; how it was run: as §3
[7] = tested on: Cryptococcus gattii species complex; assay: Antimicrobial activity against Cryptococcus gattii serotype B isolate RB-9 assessed as concentration required for heteroresistance; format: functional, Cryptococcus bacillisporus
[8] = tested on: Cryptococcus deuterogattii; assay: Antimicrobial activity against Cryptococcus gattii serotype B isolate NIH444 assessed as heteroresistant isolates at 4 ug/ml; format: functional, Cryptococcus bacillisporus; how it was run: as §3
[9] = tested on: Cryptococcus gattii species complex; assay: Antimicrobial activity against Cryptococcus gattii serotype C isolate NIH257 assessed as heteroresistant isolates at 2 ug/ml; format: functional, Cryptococcus bacillisporus
How it was run: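 Cell suspensions of 1 × 10^3 to 4 × 10^3 CFU/ml were made in sterile saline and plated on plain YPD agar or YPD agar with various fluconazole concentrations. Plates were incubated at 30°C for 72 h, and the percentage of resistant subpopulation emerging was recorded.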

[10] = tested on: Cryptococcus gattii species complex; assay: Antimicrobial activity against Cryptococcus gattii serotype B isolate B5765 assessed as heteroresistant isolates at 2 ug/ml; format: functional, Cryptococcus bacillisporus; how it was run: as §3
[11] = tested on: Cryptococcus gattii species complex; assay: Antimicrobial activity against Cryptococcus gattii serotype B isolate VPB572-058 assessed as heteroresistant isolates at 16 ug/ml; format: functional, Cryptococcus bacillisporus; how it was run: as §1
[12] = tested on: Cryptococcus gattii species complex; assay: Antimicrobial activity against Cryptococcus gattii serotype B isolate NIH409 assessed as heteroresistant isolates at 8 ug/ml; format: functional, Cryptococcus bacillisporus; how it was run: as §3
[13] = tested on: Cryptococcus gattii species complex; assay: Antimicrobial activity against Cryptococcus gattii serotype B isolate RAM002 assessed as heteroresistant isolates at 4 ug/ml; format: functional, Cryptococcus bacillisporus; how it was run: as §1
[14] = tested on: Cryptococcus gattii species complex; assay: Antimicrobial activity against Cryptococcus gattii serotype C isolate H0058-1-2023 assessed as concentration required for heteroresistance; format: functional, Cryptococcus bacillisporus
[15] = tested on: Cryptococcus gattii species complex; assay: Antimicrobial activity against Cryptococcus gattii serotype C isolate H0058-1-1941 assessed as concentration required for heteroresistance; format: functional, Cryptococcus bacillisporus
[16] = tested on: Cryptococcus gattii species complex; assay: Antimicrobial activity against Cryptococcus gattii serotype B isolate NIH412 assessed as concentration required for heteroresistance; format: functional, Cryptococcus bacillisporus; how it was run: as §2
[17] = tested on: Cryptococcus gattii species complex; assay: Antimicrobial activity against Cryptococcus gattii serotype B isolate NIH286 assessed as heteroresistant isolates at 32 ug/ml; format: functional, Cryptococcus bacillisporus; how it was run: as §3
[18] = tested on: Cryptococcus gattii species complex; assay: Antimicrobial activity against Cryptococcus gattii serotype B isolate RB14 assessed as heteroresistant isolates at 8 ug/ml; format: functional, Cryptococcus bacillisporus; how it was run: as §1
[19] = tested on: Cryptococcus gattii species complex; assay: Antimicrobial activity against Cryptococcus gattii serotype B isolate RB-11 assessed as concentration required for heteroresistance; format: functional, Cryptococcus bacillisporus
[20] = tested on: Cryptococcus gattii species complex; assay: Antimicrobial activity against Cryptococcus gattii serotype B isolate B5788 assessed as heteroresistant isolates at 8 ug/ml; format: functional, Cryptococcus bacillisporus; how it was run: as §3
[21] = tested on: Cryptococcus gattii species complex; assay: Antimicrobial activity against Cryptococcus gattii serotype C isolate NIH917 assessed as concentration required for heteroresistance; format: functional, Cryptococcus bacillisporus
How it was run: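 […] on YPD agar at 4 to 128 μg/ml. The lowest drug concentration at which minor resistant subpopulations emerged within the patch was scored as the strain's level of heteroresistance.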

[22] = tested on: Cryptococcus gattii species complex; assay: Antimicrobial activity against Cryptococcus gattii serotype B isolate B3939 assessed as heteroresistant isolates at 4 ug/ml; format: functional, Cryptococcus bacillisporus; how it was run: as §3
[23] = tested on: Cryptococcus gattii species complex; assay: Antimicrobial activity against Cryptococcus gattii serotype C isolate H0058-1-78 assessed as heteroresistant isolates at 8 ug/ml; format: functional, Cryptococcus bacillisporus; how it was run: as §1
[24] = tested on: Cryptococcus gattii species complex; assay: Antimicrobial activity against Cryptococcus gattii serotype B isolate NIH200 assessed as concentration required for heteroresistance; format: functional, Cryptococcus bacillisporus; how it was run: as §2
[25] = tested on: Cryptococcus gattii species complex; assay: Antimicrobial activity against Cryptococcus gattii serotype C isolate H0058-1-818 assessed as heteroresistant isolates at 2 ug/ml; format: functional, Cryptococcus bacillisporus; how it was run: as §1
[26] = tested on: Cryptococcus gattii species complex; assay: Antimicrobial activity against Cryptococcus gattii serotype B isolate RB-1 assessed as concentration required for heteroresistance; format: functional, Cryptococcus bacillisporus

OC(Cn1cncn1)(Cn1cncn1)c1ccc(F)cc1F [FLUCONAZOLE]
Activity [1]: 20% | Activity [2]: 16 µg/mL | Activity [3]: 0.03% | Activity [4]: 32 µg/mL | Activity [5]: 16% | Activity [6]: 100% | Activity [7]: 32 µg/mL | Activity [8]: 100% | Activity [9]: 100% | Activity [10]: 100% | Activity [11]: 100% | Activity [12]: 100% | Activity [13]: 100% | Activity [14]: 32 µg/mL | Activity [15]: 32 µg/mL | Activity [16]: 4 µg/mL | Activity [17]: 0.06% | Activity [18]: 100% | Activity [19]: 32 µg/mL | Activity [20]: 5.7% | Activity [21]: 32 µg/mL | Activity [22]: 100% | Activity [23]: 100% | Activity [24]: 4 µg/mL | Activity [25]: 100% | Activity [26]: 32 µg/mL
